Laboratory results reported in ChEMBL document CHEMBL1128681, “Studies on the monoamine oxidase (MAO)-catalyzed oxidation of phenyl-substituted 1-methyl-4-phenoxy-1,2,3,6-tetrahydropyridine derivatives: factors contributing to MAO-A and MAO-B selectivity” (J Med Chem, 1995).

Assay: Selectivity coefficient as ratio of Kcat/Km for MAO-A and Kcat/Km for MAO-B
Procedure, shortened: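 Selectivity coefficient: MAO-A kcat/KM divided by MAO-B kcat/KM. Each value came from spectrophotometric initial-rate kinetics at 100–2000 μM substrate in 100 mM sodium phosphate pH 7.4, with 0.16 μM MAO-A or 0.08 μM MAO-B, and double-reciprocal plot analysis.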

SMILES	Selectivity coefficient
CN1CC=C(Cc2ccccc2)CC1	0.08
CN1CC=C(Oc2cccc(-c3ccccc3)c2)CC1	8.74
CN1CC=C(c2ccccc2)CC1	0.03
COc1cccc(OC2=CCN(C)CC2)c1	3.88
CN1CC=C(Oc2ccc(-c3ccccc3)cc2)CC1	4.71
CN1CC=C(Oc2ccc(Cl)cc2)CC1	2.15
COc1ccccc1OC1=CCN(C)CC1	1.01
Cc1cccc(OC2=CCN(C)CC2)c1	1.16
CN1CC=C(Oc2ccccc2[N+](=O)[O-])CC1	1.7
CN1CC=C(Oc2cccc(Cl)c2)CC1	5.99
CN1CC=C(Oc2ccc([N+](=O)[O-])cc2)CC1	2.53
Cc1ccc(OC2=CCN(C)CC2)cc1	0.3
COc1ccc(OC2=CCN(C)CC2)cc1	2.08
CN1CC=C(Oc2ccccc2)CC1	0.57
Cc1ccccc1OC1=CCN(C)CC1	1.4
CN1CC=C(Oc2ccccc2Cl)CC1	2.99
CN1CC=C(Oc2cccc([N+](=O)[O-])c2)CC1	1.21
CN1CC=C(Oc2ccccc2-c2ccccc2)CC1	4.35
